# This is a sample that favours compounds with a hit; in the whole collection about 2.9% have one here.
# OX1R antag-1: blocks the human orexin 1 receptor | O43613 | inhibition, % at 5 µM | 0.43% of 330,000 active | CHO/OX1R cells, Fluo-8 calcium fluorescence, orexin A;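 active means inhibition above its plate's threshold, mean inhibition of all tested compounds on the plate plus 3 SD, cut at about 37% in these data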;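 further: 0% = orexin A challenge wells and 100% = SB-334867-A antagonist wells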
# Target sequence (O43613 whole entry, looked up): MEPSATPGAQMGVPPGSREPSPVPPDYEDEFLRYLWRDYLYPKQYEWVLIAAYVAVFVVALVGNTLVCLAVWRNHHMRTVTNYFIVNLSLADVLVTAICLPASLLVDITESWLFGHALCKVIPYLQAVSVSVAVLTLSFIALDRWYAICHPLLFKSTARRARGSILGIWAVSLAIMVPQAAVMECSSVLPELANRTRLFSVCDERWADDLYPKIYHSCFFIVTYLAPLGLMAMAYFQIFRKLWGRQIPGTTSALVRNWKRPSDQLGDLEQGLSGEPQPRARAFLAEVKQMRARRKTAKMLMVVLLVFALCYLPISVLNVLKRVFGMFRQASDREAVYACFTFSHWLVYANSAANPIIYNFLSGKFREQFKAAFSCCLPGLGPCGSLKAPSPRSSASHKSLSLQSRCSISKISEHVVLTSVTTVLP
# OX1R antag-2: OX1R (human) antagonism; O43613; OX1R-expressing cells, FRET antagonist read-out; inhibition, % at 6.6 µM; 1.8% of 330,000 active; AID 485270; in the data active means inhibition mostly above about 38%, no sharp cut-off; inactive means mostly below about 40%;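 further: 0% = agonist challenge alone and 100% = reference antagonist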
# CHO parental Ca: counter-screen: ATP calcium response change in parental CHO cells; inhibition, % at 5.6 µM; 0.63% of 330,000 active; AID 463079; parental CHO-K1, ATP-induced calcium, Fluo-8 fluorescence;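 active means inhibition above that plate's mean sample inhibition plus 3 SD, cut at about 26% in these data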;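 further: 0% = ATP-challenged DMSO wells and 100% = DMSO wells without ATP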
#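 Measured by: calcium-sensitive Fluo-8 fluorescence / Test system: CHO parental line / Controls: ATP-challenged DMSO wells low, unchallenged DMSO wells high / Measure: % inhibition / Compound: single nominal dose of 5.6 µM per compound / Replicates: single well per compound, no replicates / Reagent: ATP as calcium-mobilizing challenge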
# CHO-K1 Ca PAM: M1 PAM counterscreen hit in parental CHO-K1 cells. ATP EC20, Fluo-8 calcium fluorescence; 0% at ATP EC20, 100% at ATP max. 0.02% of 360,000 active. activation, % at 3 µM;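 active means activation above the run cutoff, the mean activation of all test compounds plus 3 SD, cut at about 40% in these data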;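 further: peak over basal fluorescence ratio in a 140 s read after ATP addition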
# M1 ag parental: M1 agonist counterscreen hit in parental CHO-K1 cells | Fluo-8 calcium fluorescence; scaled to maximal ATP response, vehicle zero | activation, % at 3 µM | 0.48% of 360,000 active | AID 602248; in the data active means activation above about 15%;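 further: untransfected CHO-K1 host cells lacking M1 receptor as counterscreen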
# CHO-K1 Ca antag: M1 antagonist counterscreen hit in parental CHO-K1 cells; ATP-induced calcium, Fluo-8 fluorescence; inhibition, % at 3 µM; 0.6% of 360,000 active; AID 602250;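 active means inhibition above a per-plate cutoff, the plate's mean sample inhibition plus 3 SD, cut at about 24% in these data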;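 further: 0% = DMSO plus EC80 ATP and 100% = DMSO alone without ATP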
# Active calls of the source: *; . = no result given.
SMILES,OX1R antag-1,OX1R antag-2,CHO parental Ca,CHO-K1 Ca PAM,M1 ag parental,CHO-K1 Ca antag
COc1cccc(-c2nc(NCc3ccccc3)c3ccccc3n2)c1O,-9,37*,-1,12,2,-6
Cc1ccccc1Nc1nc(N)nc(CSc2nnc3sc4ccccc4n23)n1,-18,2,2,8,2,6
N#Cc1cnn(-c2ccccc2)c1NC(=O)CN1CCN(c2ccccc2)CC1,-5,-2,1,3,4,-2
O=C(Nc1nccs1)c1ccc2ccccc2n1,-6,71*,-14,-12,0,-12
c1ccc(CCNc2ccc3c(c2)Cc2ccccc2-3)nc1,.,.,.,7,0,-9
O=C1C=C(c2ccccc2)C(c2ccccc2)C1 (stereo not drawn),.,.,.,5,0,-16
CC(=O)OC1CCC2C3CCc4cc(O)ccc4C3CCC12C (stereo not drawn),.,.,.,13,1,-4
O=C(NCc1ccco1)c1ccccc1NS(=O)(=O)c1ccc(Br)s1,-2,20,-4,0,8,24*
Cc1csc(NC(=O)CCc2c(C)nc3cc(-c4ccc(Cl)cc4)nn3c2C)n1,-17,6,-4,3,0,-5
CCN(c1ccccc1)S(=O)(=O)c1ccc(N2CCN(c3ccc(O)cc3)CC2)nc1,14,13,5,5,1,-8
Cn1cccc1C(=O)NC(=O)COC(=O)c1ccc(S(C)(=O)=O)c([N+](=O)[O-])c1,23,33,9,23,5,-11
CC(=O)N(c1ccc(C)cc1)C1C=CS(=O)(=O)C1 (stereo not drawn),-14,10,-2,-4,0,24*
CCN(C(=O)c1ccco1)C1C2CC3CC(C2)CC1C3 (stereo not drawn),-9,2,-10,-2,-1,-1
COc1ccc(-c2ccc3c(=O)cc(-c4ccsc4)oc3c2)cn1,14,63*,-16,11,0,4
O=c1cc(-c2ccsc2)oc2cc(-c3ccc4c(c3)OCO4)ccc12,-12,13,-16,14,1,-14
CCc1ccc(Nc2n[n+](-c3ccccc3)c(-c3ccc(OCc4ccccc4)cc3)s2)cc1,-8,14,3,30,0,-10
O=C(Nc1nnc(C(F)(F)F)s1)c1ccc(Br)s1,7,49*,26*,-13,13,3
O=C(N/N=C1/CCSC1)c1cc(Br)ccc1O,-20,23,-12,-4,8,-5
CNC(=O)C1CCCN1S(=O)(=O)c1ccc(OC)cc1 (stereo not drawn),-12,8,0,14,0,-7
COCCCNC(=O)/C(C#N)=C1\N=C(NC(=O)c2cccs2)c2ccccc21,-17,47*,-4,-12,0,4
Cc1ccc([C@H]2C(C(=O)O)=CC[C@@H](c3ccc(C)cc3)N2S(=O)(=O)c2ccc(C)cc2)cc1,-1,41*,-34,10,2,3
CCOC(=O)c1c(NC(=O)CSc2n[nH]c(CNc3ccccc3)n2)sc(C)c1C,-30,1,0,22,-1,-4
S=C(NCCc1ccccc1)Nc1cccc2cnccc12,26,44,52*,-23,12,32*
O=C(CN1CCCCC1)Nc1nnc(-c2ccc([N+](=O)[O-])cc2)s1,-8,58*,-3,-6,0,29*
Oc1c(Br)cc(/C=N/n2c(-c3ccccc3)n[nH]c2=S)c(O)c1Br,.,.,.,-13,0,0
SMILES,OX1R antag-1,OX1R antag-2,CHO parental Ca,CHO-K1 Ca PAM,M1 ag parental,CHO-K1 Ca antag
O=C1CS/C(=N/N=C/c2ccc(OS(=O)(=O)c3ccccc3)cc2)N1,0,70*,1,-6,0,-4
Cn1c2ccccc2c2cc(/C=N/NC(=O)c3cc(O)cc(O)c3)ccc21,14,74*,-8,-8,-1,1
CN(C)CCCNS(=O)(=O)c1ccc(-n2nnc3ccccc32)c([N+](=O)[O-])c1,-25,68*,-20,-13,0,2
COc1ccc(C)cc1Nc1n[n+](-c2ccccc2)c(-c2ccc(OC)c(OC)c2OC)s1,-21,11,-27,4,0,-7
O=c1c2ccccc2c(C=Nc2cccc(S(=O)(=O)NCc3ccco3)c2)c(O)n1-c1ccc(Cl)cn1,4,66*,-7,-13,0,9
O=C(CC[C@H]1O[C@@H](n2cnc3c(NC(=O)c4ccccc4)ncnc32)[C@H](O)[C@@H]1O)NCC(F)(F)F,.,.,.,10,1,10
CCOC(=O)N1CCN(C(=O)CSCc2ccc(C)cc2)CC1,-24,18,-18,-8,0,26*
O[C@@H](c1cc(C(F)(F)F)nc2c(C(F)(F)F)cccc12)[C@H]1CCCCN1,-10,3,13,14,3,1
CC(NC(=O)Nc1ccc(Cl)c(Cl)c1)C(c1ccccc1)N1CCOCC1 (stereo not drawn),-21,-10,1,10,38*,14
O=C(Nc1cccc2cccnc12)c1ccc2sc([C@@H]3O[C@H](CO)[C@H](O)[C@H](O)[C@H]3O)nc2c1,.,.,.,26,1,-14
Cc1nc2cc(-c3ccc(Cl)cc3)nn2c(C)c1CCC(=O)NC(C)c1ccc2c(c1)OCCO2 (stereo not drawn),7,49*,-17,-10,1,9
CC(Cc1cccs1)NC(=O)Nc1ccc(Cl)c(Cl)c1 (stereo not drawn),47*,49*,63*,9,8,13
Cc1cccc(/C=N\N=C\c2cccc(C)c2)c1,-21,1,-18,-20,0,8
O=C(OCc1ccccc1)N1C[C@H](O)[C@H](O)C[C@@H]1c1c(Cl)cccc1Br,.,.,.,19,2,8
Cc1ccc(CCNC(=O)Cn2ccc3cc(S(=O)(=O)N4CCCC4)ccc32)cc1,22,56*,-19,23,4,-11
COc1ccc(S(=O)(=O)NC(=O)C2(C)CCN2C(=O)Cc2ccc(C(C)(C)C)cc2)cc1 (stereo not drawn),.,.,.,12,0,-7
Cc1ccc(/C=N/n2c(C3CCCCC3)n[nH]c2=S)cc1,14,-3,43*,6,-1,1
CC1(C(=O)Nc2ccccc2F)CCN1C(=O)Cc1ccc(-c2ccccc2)cc1 (stereo not drawn),.,.,.,0,3,7
O=C(c1ccc(Cl)c(S(=O)(=O)N2CCOCC2)c1)N1CCCCCC1,-29,4,-8,2,2,-10
COc1ccc(S(=O)(=O)N2CCOC2CNC(=O)C(=O)NCCc2c[nH]c3ccccc23)cc1C (stereo not drawn),5,55*,-1,24,5,-6
CCN(CC)c1ccc(/C=N/NC(=O)c2cccc(S(=O)(=O)N3CCOCC3)c2)c(O)c1,-7,66*,-11,11,5,-6
CCc1nc2ccc(C(=O)Nc3cc(-c4ccccc4)ccc3OC)cn2c1N(C)CCC(C)C,.,.,.,11,37*,-13
